Assay [1] has as its system B16-F10. The assay is described as follows: Induction of apoptosis in mouse B16F10 cells assessed as total apoptosis at 20 uM after 24 hrs using annexin V-FITC/propidium iodide staining by flow cytometry. In kind it is functional. The method, boiled down: (§1)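 B16-F10 cells in DMEM/10% FBS were plated at 300,000 cells/well, then treated 24 h later, in duplicate, in DMSO at […] for 24 or 48 h. Vehicle and medium controls were included. Annexin V-FITC/PI staining ran 15 min at room temperature in the dark. Total apoptosis (early + late) was read by flow cytometry as mean ± SD from two independent experiments.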
(In general: A flow cytometer gives signals particle by particle.)

The test system of assay [2] is B16-F10. The assay can be described thus: Induction of apoptosis in mouse B16F10 cells assessed as early/late apoptotic cells at 30 uM after 24 hrs using annexin V-FITC/propidium iodide staining by flow cytometry. In kind it is functional. An outline of the steps:
(§2)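 B16-F10 cells grown in DMEM with 4 mM L-glutamine, 1 mM pyruvate, 4.5 g/L glucose and 10% FBS. 300,000 cells/well were plated, then treated in DMSO after 24 h. Vehicle and medium-alone controls were included. Cells were detached with EDTA-trypsin, PBS-washed and set at 1 × 10^6 cells/mL in binding buffer. Annexin V-FITC/PI staining ran 15 min at room temperature in the dark, followed by flow cytometry within 1 h.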

For assay [3], the system named is B16-F10. The assay is described as follows: Induction of apoptosis in mouse B16F10 cells assessed as total apoptosis at 20 uM after 48 hrs using annexin V-FITC/propidium iodide staining by flow cytometry. In kind it is functional, cell-based. An outline of the steps:
as §1

Assay [4] deals with B16-F10. The assay can be described thus: Induction of apoptosis in mouse B16F10 cells assessed as total apoptosis at 1 to 10 uM after 24 hrs using annexin V-FITC/propidium iodide staining by flow cytometry. In kind it is functional, cell-based. The method, boiled down:
(§3)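 B16-F10 cells grown in DMEM with 4 mM L-glutamine, 1.5 g/L bicarbonate, 1 mM pyruvate, 4.5 g/L glucose, 10% FBS. Seeded at 300,000 cells/well in 6-well dishes, treated 24 h later with compound in DMSO. Vehicle and medium-only controls. Detached with EDTA-trypsin, PBS-washed, stained with annexin V-FITC and PI 15 min at room temperature in dark. Total apoptosis = early + late. Mean ± SD, two independent experiments.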

In assay [5] the test system is B16-F10. The assay is described as follows: Induction of apoptosis in mouse B16F10 cells assessed as total apoptosis at 1 to 10 uM after 48 hrs using annexin V-FITC/propidium iodide staining by flow cytometry. In kind it is functional, cell-based. An outline of the steps: as §3
The subject of assay [6] is B16-F10. The assay can be described thus: Induction of apoptosis in mouse B16F10 cells assessed as total apoptosis at 1 uM after 24 hrs using annexin V-FITC/propidium iodide staining by flow cytometry. In kind it is functional. The method, boiled down:
as §3

In assay [7] the test system is B16-F10. The assay is described as follows: Induction of apoptosis in mouse B16F10 cells assessed as necrotic cells at 30 uM after 24 hrs using annexin V-FITC/propidium iodide staining by flow cytometry. In kind it is functional. The method, boiled down: as §2
The test system of assay [8] is B16-F10. The assay is described as follows: Induction of apoptosis in mouse B16F10 cells at 30 uM after 24 hrs using annexin V-FITC/propidium iodide staining by flow cytometry. In kind it is functional. An outline of the steps: as §2

Here are results for ten molecules from ChEMBL document CHEMBL1914356, “Maslinic acid derivatives induce significant apoptosis in b16f10 murine melanoma cells” (2011).

Activity calls are given as the source filed them. No cut-off for these calls is given here. Bounds are passed on as bounds.

With `CC(=O)O[C@@H]1C[C@]2(C)[C@H]3CC=C4[C@@H]5CC(C)(C)CC[C@]5(C#N)CC[C@@]4(C)[C@]3(C)CC[C@H]2C(C)(C)[C@H]1OC(C)=O`, the Activity with B16-F10 [1] was 70%; with B16-F10 [2], 80%; in the assay with B16-F10 [6] it was 68.62%; in the assay with B16-F10 [7], less than 10%. Further, the result with B16-F10 [3] and with B16-F10 [4] was Active. Further, the result in the assay with B16-F10 [5] was inactive.
Regarding `COC(=O)[C@]12CCC(C)(C)C[C@H]1C1=CC[C@@H]3[C@@]4(C)C[C@@H](O)C(=O)[C@](C)(CO)[C@@H]4CC[C@@]3(C)[C@]1(C)CC2`, the Activity is 30% with B16-F10 [8] and less than 10% in the assay with B16-F10 [7].
For the molecule `CC1(C)CC[C@]2(C#N)CC[C@]3(C)C(=CC[C@@H]4[C@@]5(C)C[C@@H](O)[C@H](O)C(C)(C)[C@@H]5CC[C@]43C)[C@@H]2C1`, the Activity was 70% with B16-F10 [1], 80% with B16-F10 [2], 78.75% with B16-F10 [6] and less than 10% in the assay on B16-F10 [7]. The outcome with B16-F10 [3] and with B16-F10 [4] was Active. In addition, the result in the assay on B16-F10 [5] was inactive.
Consider `CC1(C)CC[C@]2(C(=O)OCc3ccccc3)CC[C@]3(C)C(=CC[C@@H]4[C@@]5(C)C[C@@H](O)[C@H](O)C(C)(C)[C@@H]5CC[C@]43C)[C@@H]2C1` [BENZYL MASLINATE], for which the Activity in the assay with B16-F10 [1] was greater than 70%; in the assay with B16-F10 [2], 80%; in the assay with B16-F10 [6], 87.5%; in the assay with B16-F10 [7], less than 10%. The result with B16-F10 [3] and in the assay with B16-F10 [4] was Active. Also, the result in the assay on B16-F10 [5] was inactive.
For the molecule `CC1(C)CC[C@]2(C(=O)OCc3ccccc3)CC[C@]3(C)C(=CC[C@@H]4[C@@]5(C)CC(=O)[C@H](O)C(C)(C)[C@@H]5CC[C@]43C)[C@@H]2C1`, the Activity with B16-F10 [1] was greater than 70%; in the assay with B16-F10 [2], 80%; in the assay with B16-F10 [7] it was less than 10%. Also, the result in the assay on B16-F10 [3] was Active.
Regarding `CC1(C)CC[C@]2(C(=O)[O-])CC[C@]3(C)C(=CC[C@@H]4[C@@]5(C)C[C@@H](O)[C@H](O)C(C)(C)[C@@H]5CC[C@]43C)[C@@H]2C1.[Na+]` [SODIUM MASLINATE], the Activity is listed as 70% in the assay on B16-F10 [1], 80% in the assay with B16-F10 [2], 56.67% in the assay on B16-F10 [6] and less than 10% in the assay with B16-F10 [7].
With `COC(=O)[C@]12CCC(C)(C)C[C@H]1[C@]1(/C=C\[C@@]34O[C@]3(C)CC[C@H]3C(C)(C)[C@@H](O)CC[C@@]34C)O[C@@]1(C)CC2`, the results for the Activity with B16-F10 [8] and in the assay on B16-F10 [7] were 30% and less than 10%, respectively.
On the same counts, the results for `COC(=O)[C@]12CCC(C)(C)C[C@H]1[C@@](O)(/C=C\[C@@]13O[C@]1(C)CC[C@H]1C(C)(C)[C@@H](O)CC[C@@]13C)[C@](C)(O)CC2` are 30% and less than 10%.
In the case of `CC1(C)CC[C@]2(C(N)=O)CC[C@]3(C)C(=CC[C@@H]4[C@@]5(C)C[C@@H](O)[C@H](O)C(C)(C)[C@@H]5CC[C@]43C)[C@@H]2C1`, the figures for the Activity in the assay on B16-F10 [1], with B16-F10 [2] and in the assay on B16-F10 [7] were 70%, 80% and less than 10%, respectively. Besides, the result with B16-F10 [3] was Active.
For the molecule `CC(=O)O[C@H]1CC[C@]2(C)[C@H]3C[C@H](OC(C)=O)[C@]45OC(=O)[C@@]6(CCC(C)(C)C[C@H]64)CC[C@@]5(C)[C@]3(C)CC[C@H]2C1(C)C`, the Activity is 30% in the assay on B16-F10 [8] and less than 10% in the assay with B16-F10 [7].
